Reference: ChEMBL document CHEMBL1949520, “Synthesis of terphenyl benzimidazoles as tubulin polymerization inhibitors” (2012)
Activity calls are given as the source filed them. The calls are words filed in the database; no cut-off is given here.

Tests used:
A549 [1] = test: Inhibition of alpha-tubulin in human A549 cells assessed as ratio of free to polymerized tubulin at 1 uM after 24 hrs by densitometric analysis relative to control; type: cell-based
Method in brief: (§1)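 A549 cells exposed 24 h (5 μM test agents; 1 μM nocodazole or taxol). Spun 15000g, 30 min, 22 °C to give soluble and polymerized fractions. α-Tubulin Western blot; band densitometry as soluble/polymerized ratio.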

A549 [2] = test: Cell cycle arrest in human A549 cells assessed as accumulation at G2/M phase at 5 uM after 48 hrs by propidium iodide staining-based flow cytometric analysis; type: functional
Method in brief: (§2)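 A549 cells treated 48 h (5 μM test agents; 1 μM standard), trypsin-EDTA harvest, PBS wash, fixed in ice-cold 70% ethanol at 4 °C for 30 min, then stained 30 min at room temperature in the dark with propidium iodide/trisodium citrate/Triton X-100 solution. DNA content by flow cytometry; G2/M fraction compared with untreated control.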

[3] = Growth inhibition of human DWD cells by SRB assay; type: functional
Bos taurus = organism: Bos taurus; test: Inhibition of bovine tubulin polymerization after 1 hr at 1 min interval by fluorescence assay
Method in brief: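 Bovine brain tubulin, 2 mg/mL, in PEM buffer (80 mM PIPES, 0.5 mM EGTA, 2 mM MgCl2, pH 6.9) with fluorescent reporter, compounds at 3 μM, 37 °C. Reaction started by adding 1 mM GTP. Polymerization followed as fluorescence gain (ex 360/em 420 nm), read every 1 min for 1 h. Nocodazole as positive control.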

ZR-75-1 = test: Growth inhibition of human ZR-75-1 cells by SRB assay; type: functional
MCF7 = test: Growth inhibition of human MCF7 cells by SRB assay; type: functional
A549 [4] = test: Inhibition of alpha-tubulin in human A549 cells assessed as ratio of free to polymerized tubulin at 5 uM after 24 hrs by densitometric analysis relative to control; type: cell-based; method in brief: as §1
SiHa = test: Growth inhibition of human SiHa cells by SRB assay; type: functional
A2780 = test: Growth inhibition of human A2780 cells by SRB assay; type: functional
COLO 205 = test: Growth inhibition of human COLO205 cells by SRB assay; type: functional
PC-3 = test: Growth inhibition of human PC3 cells by SRB assay; type: functional
[5] = Growth inhibition of human Gurav cells by SRB assay; type: functional
HOP-62 = test: Growth inhibition of human HOP62 cells by SRB assay; type: functional
KB = test: Growth inhibition of human KB cells by SRB assay; type: functional
A549 [6] = test: Growth inhibition of human A549 cells by SRB assay; type: functional
A549 [7] = test: Cell cycle arrest in human A549 cells assessed as accumulation at G2/M phase at 1 uM after 48 hrs by propidium iodide staining-based flow cytometric analysis relative to control; type: functional; method in brief: as §2

| inhibition (Bos taurus) | GI50 (MCF7) | GI50 (A2780) | GI50 (COLO 205) | GI50 (PC-3) | GI50 (KB) | GI50 (A549 [6]) | SMILES | fold change (FC) (A549 [1]) | Activity (A549 [2]) | GI50 [3] | GI50 (ZR-75-1) | fold change (FC) (A549 [4]) | GI50 (SiHa) | GI50 [5] | GI50 (HOP-62) | Activity (A549 [7]) |
| --- | --- | --- | --- | --- | --- | --- | --- | --- | --- | --- | --- | --- | --- | --- | --- | --- |
| – | 31 µM | 12.3 µM | 30.6 µM | 2.01 µM | 41.2 µM | 3.56 µM | Cc1ccc2[nH]c(-c3ccc(-c4ccc(-c5ccc(OC(F)(F)F)cc5)cc4)cc3)nc2c1 | – | – | 41.1 µM | 2.41 µM | – | 28.3 µM | 11 µM | 24.2 µM | – |
| – | 30.2 µM | 24.6 µM | 100 µM | 100 µM | 24.9 µM | 6.03 µM | Cc1ccc2[nH]c(-c3ccc(-c4ccc(-c5ccc(F)cc5)cc4)cc3)nc2c1 | – | – | 33.1 µM | 35 µM | – | 41 µM | 16.5 µM | 33.5 µM | – |
| – | 41.2 µM | 100 µM | 100 µM | 100 µM | 39.3 µM | 30.1 µM | CN(C)c1ccc(-c2ccc(-c3ccc(-c4nc5ccccc5[nH]4)cc3)cc2)cc1 | – | – | 100 µM | 100 µM | – | 100 µM | 100 µM | 100 µM | – |
| – | 7.6 µM | 21.6 µM | 41.2 µM | 47.1 µM | 9.25 µM | 7.6 µM | COc1ccc(-c2ccc(-c3ccc(-c4nc5ccccc5[nH]4)cc3)cc2)cc1OC | – | – | 42.1 µM | 39.7 µM | – | 6.2 µM | 9.23 µM | 4.2 µM | – |
| – | 31 µM | 12.3 µM | 30.6 µM | 2.01 µM | 41.2 µM | 3.52 µM | Cc1ccc2[nH]c(-c3ccc(-c4ccc(-c5ccc(C(F)(F)F)cc5)cc4)cc3)nc2c1 | – | – | 38.2 µM | 2.41 µM | – | 33.2 µM | 12 µM | 24.2 µM | – |
| – | 36.2 µM | 48.2 µM | 100 µM | 41.2 µM | 41.3 µM | 33.2 µM | Fc1ccc(-c2ccc(-c3ccc(-c4nc5ccccc5[nH]4)cc3)cc2)cc1 | – | – | 35.6 µM | 100 µM | – | 29.7 µM | 100 µM | 39.3 µM | – |
| – | 3.11 µM | 2.11 µM | 100 µM | 100 µM | 28.3 µM | 6.33 µM | COc1ccc(-c2ccc(-c3ccc(-c4nc5cc(C)ccc5[nH]4)cc3)cc2)cc1 | – | – | 100 µM | 41.1 µM | – | 21.2 µM | 9.27 µM | 36.3 µM | – |

Second part, the compound before the results:

| SMILES | inhibition (Bos taurus) | GI50 (MCF7) | GI50 (A2780) | GI50 (COLO 205) | GI50 (PC-3) | GI50 (KB) | GI50 (A549 [6]) | fold change (FC) (A549 [1]) | Activity (A549 [2]) | GI50 [3] | GI50 (ZR-75-1) | fold change (FC) (A549 [4]) | GI50 (SiHa) | GI50 [5] | GI50 (HOP-62) | Activity (A549 [7]) |
| --- | --- | --- | --- | --- | --- | --- | --- | --- | --- | --- | --- | --- | --- | --- | --- | --- |
| CC(=O)O[C@H]1C(=O)[C@@]2(C)[C@H]([C@H](OC(=O)c3ccccc3)[C@]3(O)C[C@H](OC(=O)[C@H](O)[C@@H](NC(=O)c4ccccc4)c4ccccc4)C(C)=C1C3(C)C)[C@]1(OC(C)=O)CO[C@@H]1C[C@@H]2O | – | – | – | – | – | – | – | 0.5 | – | – | – | – | – | – | – | – |
| Oc1ccc(-c2ccc(-c3ccc(-c4nc5c(O)cccc5[nH]4)cc3)cc2)cc1 | 36.3% | 0.19 µM | 2.92 µM | 2.6 µM | 0.19 µM | 3.19 µM | 0.17 µM | – | Active | 2.7 µM | 2.65 µM | 1.1 | 2.41 µM | 0.19 µM | 2.41 µM | – |
| COc1cc(-c2ccc(-c3ccc(-c4nc5c(O)cccc5[nH]4)cc3)cc2)cc(OC)c1OC | 98.3% | < 0.1 µM | 0.17 µM | 0.19 µM | 0.17 µM | 2.11 µM | < 0.1 µM | – | Active | 0.19 µM | 0.19 µM | 1.4 | 0.17 µM | 0.17 µM | 0.19 µM | – |
| COc1cc(-c2ccc(-c3ccc(-c4nc5cc(C)ccc5[nH]4)cc3)cc2)cc(OC)c1OC | 48.8% | 0.17 µM | 0.19 µM | 0.19 µM | 0.18 µM | 2.11 µM | < 0.1 µM | – | Active | 0.17 µM | 0.19 µM | 1.3 | 0.17 µM | 0.17 µM | 2.37 µM | – |
| c1ccc(-c2ccc(-c3ccc(-c4nc5ccccc5[nH]4)cc3)cc2)cc1 | – | 39.2 µM | 32.1 µM | 100 µM | 41.2 µM | 39.7 µM | 41.2 µM | – | – | 100 µM | 100 µM | – | 100 µM | 100 µM | 100 µM | – |
| COC(=O)Nc1nc2cc(C(=O)c3cccs3)ccc2[nH]1 | 58.9% | – | – | – | – | – | – | 1.5 | – | – | – | – | – | – | – | Active |
